ChEMBL document CHEMBL4130613, “Identification and Proposed Relative and Absolute Configurations of Niphimycins C-E from the Marine-Derived Streptomyces sp. IMB7-145 by Genomic Analysis” (J Nat Prod, 2018)
In brackets after ≈: the same amount, converted by molar mass. Activity calls are given as the source filed them. No cut-off for these calls is given here.

Assays:
[1] = test system: Staphylococcus epidermidis; experiment: Antibacterial activity against methicillin-resistant Staphylococcus epidermidis 12-8 after 18 hrs by agar dilution method; type: functional
[2] = test system: Staphylococcus aureus; experiment: Antibacterial activity against methicillin-resistant Staphylococcus aureus ATCC 33591 after 18 hrs by agar dilution method; type: functional
[3] = test system: Staphylococcus aureus; experiment: Antibacterial activity against methicillin-resistant Staphylococcus aureus 12-33 after 18 hrs by agar dilution method; type: functional
[4] = test system: Enterococcus faecalis; experiment: Antibacterial activity against vancomycin-resistant Enterococcus faecalis ATCC 51299 after 18 hrs by agar dilution method; type: functional
[5] = test system: Enterococcus faecalis; experiment: Antibacterial activity against vancomycin-resistant Enterococcus faecalis 09-9 after 18 hrs by agar dilution method; type: functional
[6] = test system: Enterococcus faecium; experiment: Antibacterial activity against vancomycin-resistant Enterococcus faecium ATCC 700221 after 18 hrs by agar dilution method; type: functional
[7] = test system: Enterococcus faecium; experiment: Antibacterial activity against vancomycin-resistant Enterococcus faecium 12-1 after 18 hrs by agar dilution method; type: functional
[8] = test system: Candida albicans; experiment: Antifungal activity against Candida albicans ATCC 10231 after 18 hrs by agar dilution method; type: functional; conditions: ATCC 10231, 18 h
[9] = test system: Escherichia coli; experiment: Antibacterial activity against extended-spectrum beta-lactamase-negative Escherichia coli ATCC 25922 after 18 hrs by agar dilution method; type: functional; conditions: ATCC 25922, 18 h
[10] = test system: Escherichia coli; experiment: Antibacterial activity against extended-spectrum beta-lactamase-negative Escherichia coli 1515 after 18 hrs by agar dilution method; type: functional; conditions: Escherichia coli, 1515, 18 h
[11] = test system: Escherichia coli; experiment: Antibacterial activity against extended-spectrum beta-lactamase-negative Escherichia coli 12-14 after 18 hrs by agar dilution method; type: functional; conditions: 12-14, 18 h
[12] = test system: Escherichia coli; experiment: Antibacterial activity against extended-spectrum beta-lactamase-positive Escherichia coli 12-15 after 18 hrs by agar dilution method; type: functional; conditions: 12-15, 18 h
[13] = test system: Klebsiella pneumoniae; experiment: Antibacterial activity against extended-spectrum beta-lactamase-positive Klebsiella pneumoniae ATCC 700603 after 18 hrs by agar dilution method; type: functional; conditions: Klebsiella pneumoniae, 700603, 18 h
[14] = test system: Klebsiella pneumoniae; experiment: Antibacterial activity against extended-spectrum beta-lactamase-negative Klebsiella pneumoniae 7 after 18 hrs by agar dilution method; type: functional; conditions: Klebsiella pneumoniae, 7, 18 h
[15] = test system: Klebsiella pneumoniae; experiment: Antibacterial activity against NDM-1 positive Klebsiella pneumoniae ATCC BAA-2146 after 18 hrs by agar dilution method; type: functional; conditions: ATCC BAA-2146, 18 h
[16] = test system: Klebsiella pneumoniae; experiment: Antibacterial activity against extended-spectrum beta-lactamase-negative Klebsiella pneumoniae 12-4 after 18 hrs by agar dilution method; type: functional; conditions: 12-4, 18 h
[17] = test system: Klebsiella pneumoniae; experiment: Antibacterial activity against extended-spectrum beta-lactamase-positive Klebsiella pneumoniae 12-8 after 18 hrs by agar dilution method; type: functional; conditions: 12-8, 18 h
[18] = test system: Pseudomonas aeruginosa; experiment: Antibacterial activity against Pseudomonas aeruginosa ATCC 27853 after 18 hrs by agar dilution method; type: functional; conditions: ATCC 27853, 18 h
[19] = test system: Pseudomonas aeruginosa; experiment: Antibacterial activity against Pseudomonas aeruginosa PAO1 after 18 hrs by agar dilution method; type: functional; conditions: PAO1, 18 h
[20] = test system: Pseudomonas aeruginosa; experiment: Antibacterial activity against Pseudomonas aeruginosa 12-16 after 18 hrs by agar dilution method; type: functional; conditions: 12-16, 18 h
[21] = test system: Acinetobacter calcoaceticus; experiment: Antibacterial activity against Acinetobacter calcoaceticus ATCC 19606 after 18 hrs by agar dilution method; type: functional; conditions: ATCC 19606, 18 h
[22] = test system: Enterobacter cloacae; experiment: Antibacterial activity against Enterobacter cloacae ATCC 43560 after 18 hrs by agar dilution method; type: functional; conditions: ATCC 43560, 18 h
[23] = test system: Klebsiella aerogenes; experiment: Antibacterial activity against Enterobacter aerogenes ATCC 13048 after 18 hrs by agar dilution method; type: functional; conditions: ATCC 13048, 18 h
[24] = test system: Serratia marcescens; experiment: Antibacterial activity against Serratia marcescens ATCC 21074 after 18 hrs by agar dilution method; type: functional; conditions: ATCC 21074, 18 h
[25] = test system: Morganella morganii; experiment: Antibacterial activity against Morganella morganii ATCC 25830 after 18 hrs by agar dilution method; type: functional; conditions: ATCC 25830, 18 h
[26] = test system: Providencia rettgeri; experiment: Antibacterial activity against Providencia rettgeri ATCC 31052 after 18 hrs by agar dilution method; type: functional; conditions: ATCC 31052, 18 h
[27] = test system: Proteus vulgaris; experiment: Antibacterial activity against Proteus vulgaris ATCC 29905 after 18 hrs by agar dilution method; type: functional; conditions: ATCC 29905, 18 h
[28] = test system: Proteus mirabilis; experiment: Antibacterial activity against Proteus mirabilis 12-6 after 18 hrs by agar dilution method; type: functional; conditions: 12-6, 18 h
[29] = test system: Stenotrophomonas maltophilia; experiment: Antibacterial activity against Stenotrophomonas maltophilia ATCC 13636 after 18 hrs by agar dilution method; type: functional; conditions: ATCC 13636, 18 h
[30] = test system: Citrobacter freundii; experiment: Antibacterial activity against Citrobacter freundii ATCC 43864 after 18 hrs by agar dilution method; type: functional; conditions: ATCC 43864, 18 h
[31] = test system: HeLa; experiment: Cytotoxicity against human HeLa cells after 48 hrs by SRB assay; type: functional, cell-based
Method in brief: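 HeLa human cervical carcinoma cells obtained from ATCC. Cytotoxicity was read by sulforhodamine B staining following an earlier published protocol, with doxorubicin hydrochloride as positive control. Values are reported as IC50.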

Structure (SMILES) | Activity [1] | Activity [2] | Activity [3] | Activity [4] | Activity [5] | Activity [6] | Activity [7] | MIC [8] | MIC [9] | MIC [10] | MIC [11] | MIC [12] | MIC [13] | MIC [14] | MIC [15] | MIC [16] | MIC [17] | MIC [18] | MIC [19] | MIC [20] | further results
CNC(=N)NCCC/C=C/CCC[C@H](C)C[C@H](C)[C@H]1OC(=O)[C@H](C)[C@H](O)/C=C/[C@H](C)[C@H](O)C[C@H](O)[C@H](C)[C@@H](O)CC[C@H](C)[C@H](O)C[C@]2(O)O[C@H](C[C@@H](OC(=O)CC(=O)O)C[C@H](O)C[C@@H](O)[C@H](C)[C@H](O)/C=C/C=C/[C@@H]1C)C[C@H](OC(=O)CC(=O)O)[C@H]2O | Active | Active | Active | Active | Active | Active | Active | 8 to 32 µg/mL (≈ 6.51 to 26 µM) | > 64 µg/mL | > 64 µg/mL | > 64 µg/mL | > 64 µg/mL | > 64 µg/mL | > 64 µg/mL | > 64 µg/mL | > 64 µg/mL | > 64 µg/mL | > 64 µg/mL | > 64 µg/mL | > 64 µg/mL | MIC [21]: > 64 µg/mL; MIC [22]: > 64 µg/mL; MIC [23]: > 64 µg/mL; MIC [24]: > 64 µg/mL; MIC [25]: > 64 µg/mL; MIC [26]: > 64 µg/mL; MIC [27]: > 64 µg/mL; MIC [28]: > 64 µg/mL; MIC [29]: > 64 µg/mL; MIC [30]: > 64 µg/mL; IC50 [31]: 3 to 9 µM
CNC(=N)NCCC/C=C/CCC[C@H](C)C[C@H](C)[C@H]1OC(=O)[C@H](C)[C@H](O)/C=C/[C@H](C)[C@H](O)C[C@H](O)[C@H](C)[C@@H](O)CC[C@H](C)[C@H](OC(=O)CC(=O)O)C[C@]2(O)O[C@H](C[C@@H](OC(=O)CC(=O)O)C[C@H](O)C[C@@H](O)[C@H](C)[C@H](O)/C=C/C=C/[C@@H]1C)C[C@H](O)[C@H]2O | Active | Active | Active | Active | Active | Active | Active | 8 to 32 µg/mL (≈ 6.51 to 26 µM) | > 64 µg/mL | > 64 µg/mL | > 64 µg/mL | > 64 µg/mL | > 64 µg/mL | > 64 µg/mL | > 64 µg/mL | > 64 µg/mL | > 64 µg/mL | > 64 µg/mL | > 64 µg/mL | > 64 µg/mL | MIC [21]: > 64 µg/mL; MIC [22]: > 64 µg/mL; MIC [23]: > 64 µg/mL; MIC [24]: > 64 µg/mL; MIC [25]: > 64 µg/mL; MIC [26]: > 64 µg/mL; MIC [27]: > 64 µg/mL; MIC [28]: > 64 µg/mL; MIC [29]: > 64 µg/mL; MIC [30]: > 64 µg/mL; IC50 [31]: 3 to 9 µM
CNC(=N)NCCC/C=C/CCC[C@H](C)C[C@H](C)[C@@H](O)[C@@H](C)/C=C/C=C/[C@@H](O)[C@@H](C)[C@H](O)C[C@@H](O)C[C@H](O)C[C@@H](O)C[C@H](O)[C@@H](O)C(O)C[C@@H](O)[C@@H](C)CC[C@H](O)[C@@H](C)[C@@H](O)C[C@@H](O)[C@@H](C)/C=C/[C@@H](O)[C@@H](C)C(=O)O (stereo partly drawn) | Active | Active | Active | Active | Active | Active | Active | 8 to 32 µg/mL (≈ 7.43 to 29.7 µM) | > 64 µg/mL | > 64 µg/mL | > 64 µg/mL | > 64 µg/mL | > 64 µg/mL | > 64 µg/mL | > 64 µg/mL | > 64 µg/mL | > 64 µg/mL | > 64 µg/mL | > 64 µg/mL | > 64 µg/mL | MIC [21]: > 64 µg/mL; MIC [22]: > 64 µg/mL; MIC [23]: > 64 µg/mL; MIC [24]: > 64 µg/mL; MIC [25]: > 64 µg/mL; MIC [26]: > 64 µg/mL; MIC [27]: > 64 µg/mL; MIC [28]: > 64 µg/mL; MIC [29]: > 64 µg/mL; MIC [30]: > 64 µg/mL; IC50 [31]: > 10 µM
